ABCB6 inh MLPCN – inhibitors of human ABC transporter ABCB6; Q9NP58; K562-ABCB6 porphyrin accumulation, flow cytometry, 1 h; active compounds read low; fluorescence ratio to DMSO, % at 10 µM; 360,000 compounds, 0.19% hits; AID 602162;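 active = fluorescence ratio to DMSO below 75%, the collection mean minus 3 SD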;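 note: signal is porphyrin accumulated inside mitochondria; 100% equals median channel fluorescence of DMSO control wells; lower ratio means ABCB6 inhibition with less porphyrin fluorescence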
Target sequence (Q9NP58 whole entry, looked up): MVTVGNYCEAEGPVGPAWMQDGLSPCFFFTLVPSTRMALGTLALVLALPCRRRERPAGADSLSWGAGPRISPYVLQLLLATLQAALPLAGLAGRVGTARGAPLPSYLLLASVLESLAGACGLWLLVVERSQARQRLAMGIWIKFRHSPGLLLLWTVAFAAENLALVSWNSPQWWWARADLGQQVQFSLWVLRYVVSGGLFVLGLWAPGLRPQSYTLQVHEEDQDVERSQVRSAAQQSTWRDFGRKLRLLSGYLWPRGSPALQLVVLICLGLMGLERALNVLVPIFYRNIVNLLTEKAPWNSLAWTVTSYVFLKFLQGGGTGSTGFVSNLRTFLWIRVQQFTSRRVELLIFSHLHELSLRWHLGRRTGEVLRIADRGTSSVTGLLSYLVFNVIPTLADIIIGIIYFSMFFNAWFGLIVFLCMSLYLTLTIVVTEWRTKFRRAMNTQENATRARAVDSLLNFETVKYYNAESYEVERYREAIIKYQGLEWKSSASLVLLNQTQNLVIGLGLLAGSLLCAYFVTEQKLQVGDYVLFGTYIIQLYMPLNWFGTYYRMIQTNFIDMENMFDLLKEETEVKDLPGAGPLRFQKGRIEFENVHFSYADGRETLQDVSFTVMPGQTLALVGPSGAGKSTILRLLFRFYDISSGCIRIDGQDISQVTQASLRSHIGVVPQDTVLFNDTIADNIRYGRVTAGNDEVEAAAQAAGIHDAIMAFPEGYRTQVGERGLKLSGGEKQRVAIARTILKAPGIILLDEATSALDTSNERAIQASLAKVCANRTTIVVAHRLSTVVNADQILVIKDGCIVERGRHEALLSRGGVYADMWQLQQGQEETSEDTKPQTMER
CHT allo act – allosterically activates the human high affinity choline transporter; Q9GZV3; CHT-expressing cells, membrane potential dye, choline EC20; active compounds read high; LV-AA mutant CHT in HEK293 cells; B-score at 10 µM; 310,000 compounds, 0.49% hits;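 active = initial fluorescence not abnormally high and integrated response B-score, plate-corrected, over 3 SD above library mean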
TNAP act hiacc – increases human TNAP activity under high phosphate acceptor concentration | P05186 | purified TNAP, CDP-star luminescence, 1 M DEA, 30 min; active compounds read high; 0 = EDTA background, 1 = DMSO-only activity | activation factor at 20 µM | 200,000 tested, under 10 active | AID 1136;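 active = activation factor at least 2 at 20 µM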
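Assay system: human TNAP; Input: enzyme diluted 1/800 final; Reagent: CDP-star luminogenic substrate at 100 µM final; Timing: 30 min, room temperature; Signal: luminescence; Evaluation: TNAP activation factor scaled between EDTA and DMSO control wells.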
TNAP inh noacc – inhibitors of human TNAP without phosphate acceptor; P05186; inhibition, % at 20 µM; purified TNAP, CDP-star luminescence, 30 min; 200,000 compounds, 0.26% hits;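 active = tissue-nonspecific alkaline phosphatase inhibition above about 50% at 20 µM in the single-dose screen, limit read from the data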;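 note: 0% = DMSO negative control and 100% = EDTA positive control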
TNAP inh hi DEA – TNAP (human) inhibition, high acceptor | inhibition, % at 20 µM | purified TNAP, CDP-star luminescence, 1 M DEA | 200,000 compounds, 0.03% hits;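 active = over 50% inhibition of tissue-nonspecific alkaline phosphatase at 20 µM in the single-dose screen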;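 note: plate controls were DMSO wells for no effect and EDTA-quenched wells as full inhibition for full effect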
CHT inh – human CHT choline transport inhibition | Q9GZV3 | CHT-expressing cells, membrane potential dye, choline response; active compounds read low | B-score at 10 µM | 310,000 compounds, 0.86% hits;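 active = B-score over 3 SD under the library average, and starting fluorescence ratio not unusually high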;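 note: choline stimulus applied at its EC90 after an EC20 pre-addition; B-score computed on integrated fluorescence ratio after choline addition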
ABCB6 blocker 1 – human ABCB6 transporter inhibition. shares compounds with ABCB6 inh MLPCN. K562-ABCB6 porphyrin accumulation, flow cytometry, 1 h; active compounds read low. ratio response (% of DMSO), % at 10 µM. 700 tested, under 10 active. AID 602430;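 active = repeat-averaged ratio response below 75% of DMSO, the collection mean minus 3 SD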;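 note: median porphyrin fluorescence at 575 nm with 488 nm excitation from mitochondria; lower ratio means less porphyrin signal so ABCB6 inhibition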
* hit, by the source's call. Hits are enriched below; roughly 1.4% of the tested compounds scored in any of these assays.

Cc1cccc(NC(=O)CN2NS(=O)(=O)c3ccccc3C2=O)c1 was read as ABCB6 inh MLPCN 100, CHT allo act inactive, TNAP act hiacc 1.1, TNAP inh noacc -10, TNAP inh hi DEA -10 and CHT inh inactive.
`CC(C)NCc1nnc(-c2ccc(Cl)cc2)o1` gave ABCB6 inh MLPCN 71*, CHT allo act inactive, TNAP act hiacc 1, TNAP inh noacc -4, TNAP inh hi DEA -3, CHT inh inactive and ABCB6 blocker 1 102.
`O=C(NCCc1ccccc1)/C(=C\c1ccc([N+](=O)[O-])cc1)NC(=O)c1ccc(Br)cc1` gave ABCB6 inh MLPCN 97, CHT allo act inactive, TNAP act hiacc 1, TNAP inh noacc -3, TNAP inh hi DEA 0 and CHT inh inactive.
For Cc1cc(N2C(=O)CC(Cc3ccccc3)C2=O)no1 (configuration not stated) the results were ABCB6 inh MLPCN 72*, CHT allo act inactive, TNAP act hiacc 1.1, TNAP inh noacc 1, TNAP inh hi DEA -6, CHT inh inactive and ABCB6 blocker 1 101.
`C=CCn1c(SCc2ccc(Cl)cc2)nc2c1c(=O)[nH]c(=O)n2C` gave ABCB6 inh MLPCN 90, CHT allo act inactive, TNAP act hiacc 1.1, TNAP inh noacc -4, TNAP inh hi DEA -9 and CHT inh inactive.
Screening O=C(Nc1nnc(SCc2ccccn2)s1)C1CC(=O)N(c2ccc(F)cc2)C1 (configuration not stated) returned ABCB6 inh MLPCN 91, CHT allo act inactive and CHT inh inactive.
Screening COc1ccc(NC(=O)Cc2ccc(Cl)cc2)cc1NC(=O)c1ccco1 returned ABCB6 inh MLPCN 60*, CHT allo act inactive, TNAP act hiacc 1, TNAP inh noacc -13, TNAP inh hi DEA -3, CHT inh inactive and ABCB6 blocker 1 96.
Screening Cc1c(Nc2cc(N3CCOCC3)c3nonc3c2[N+](=O)[O-])c(=O)n(-c2ccccc2)n1C returned CHT allo act inactive, TNAP act hiacc 0.9, TNAP inh noacc -2, TNAP inh hi DEA 8 and CHT inh inactive.
Screening COc1ccc(S(=O)(=O)n2ccc(-c3ccc(OCCN(C)c4ccccn4)cc3)n2)cc1 returned ABCB6 inh MLPCN 73*, CHT allo act inactive, TNAP act hiacc 1, TNAP inh noacc 2, TNAP inh hi DEA 0, CHT inh inactive and ABCB6 blocker 1 100.
`CC1(C)Oc2ccc3ccc(=O)oc3c2C[C@H]1O` gave ABCB6 inh MLPCN 68*, CHT allo act inactive, CHT inh inactive and ABCB6 blocker 1 94.
Screening Cc1ccc(-c2nnc(N)s2)cc1 returned ABCB6 inh MLPCN 69*, CHT allo act inactive, TNAP act hiacc 1.1, TNAP inh noacc -4, TNAP inh hi DEA -6, CHT inh inactive and ABCB6 blocker 1 103.
`COc1ccc([C@H]2CC(=O)C[C@@H](CCn3cc(CCc4ccccc4)nn3)O2)cc1` gave ABCB6 inh MLPCN 118.
Screening CCN1CCn2c3c(c4cc(C)ccc42)CCCC31 (configuration not stated) returned ABCB6 inh MLPCN 102, CHT allo act inactive, TNAP act hiacc 1, TNAP inh noacc 7, TNAP inh hi DEA -5 and CHT inh inactive.
`CCC(Sc1nc2ccsc2c(=O)n1Cc1ccc(C(=O)O)cc1)C(=O)Nc1cc(Cl)ccc1C` (configuration not stated) gave ABCB6 inh MLPCN 101.
Screening Cc1ccc(NC(=O)Nc2ccon2)cc1 returned ABCB6 inh MLPCN 10* and ABCB6 blocker 1 99.
Cc1sc2ncn(CCn3cnc4sc(C)c(C)c4c3=O)c(=O)c2c1C was read as ABCB6 inh MLPCN 104, CHT allo act inactive, TNAP act hiacc 1, TNAP inh noacc -5, TNAP inh hi DEA 1 and CHT inh inactive.
